Most compounds without a hit are left out; they make up all but 2.3% or so of the library.
Cneo AK release: Cryptococcus neoformans cell lysis inducers, primary screen, AK release luminescence, single concentration; AID 651654, 2012; C. neoformans lysis, adenylate kinase release luminescence, 4 h; normalised: neutral wells 0, clomiphene wells 100; lysis activity, % at 15 µM; hit rate 0.2% among 360,000;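 active = mean lysis activity across replicates of at least 80%, whatever share of replicates individually reach that level; inactive = mean lysis activity below 80%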
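Assay system: log-phase C. neoformans yeast / Quantity: yeast cell density of 5 × 10^6 cells/mL / Medium: fresh YPD growth medium / Compound: single dose / Timing: static 4 h at 37 °C with compound, 1 h detection / Measured by: adenylate kinase release luminescence / Read-out: lysis from increased AK signal / Benchmarks: Clomiphene as positive lysis control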
CFTR F508del cor: F508del CFTR correction, initial screen, CFBE line, single point; CFBE cells, YFP halide quenching; stimulated with forskolin plus potentiator P3; % fluorescence drop versus neutral controls; activity (quench increase), % at 7.58 µM; hit rate 0.36% among 350,000;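 active = mean added fluorescence quench of at least 8% versus neutral control, with both replicates also reaching 8%; inconclusive = only one of the mean or replicate conditions met; inactive = mean below 8% and not both replicates reaching 8%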;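 note: cells transiently co-express mutant CFTR-F508del with the halide-sensitive YFP; corrector assay measuring rescue of mutant channel to the surface after 24 h compound exposure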
C2C12 statin: suppressors of statin myotoxicity in C2C12 myotubes, primary screen, cell-based, single point, plate reader; C2C12 myotubes + simvastatin, ATP luminescence, 48 h; scaled: DMSO 0, geranylgeraniol control 100; rescue of ATP level, % at 7.49 µM; hit rate 0.78% among 330,000; AID 602340, 2012;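 active = mean ATP rescue above about 67%, or every replicate alone reaching that limit, limit read from the data, passing the limit was not always enough; inconclusive = no clear call, values can overlap the other calls; inactive = mean under the limit and some replicate under it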;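 note: myotubes were challenged with 10 µM simvastatin during compound exposure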
DENV2 CPE: inhibitors of DENV2 cytopathic effect, primary screen, cell-based, plate reader, single concentration; DENV2-infected cells, cytopathic effect rescue; CPE inhibition, % at 9.99 µM; hit rate 1.7% among 350,000; in the data active = CPE inhibition above about 20%, passing the limit was not always enough; inconclusive = no clear call, values can overlap the other calls; tested in BHK-21 cells;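 note: 0% = median of neutral control wells and 100% = median of positive control wells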
ERp5 block: inhibitors of ERp5-driven insulin aggregation, primary screen, biochemical, turbidity, absorbance 650 nm, single point; Protein disulfide-isomerase A6 (Homo sapiens), Q15084; 90 min; inhibition, % at 9.99 µM; hit rate 0.05% among 350,000;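 active = mean replicate inhibition above about 25%, with every replicate also reaching it, limit read from the data, passing the limit was not always enough; inconclusive = only one of those two criteria met; inactive = neither criterion met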
Target sequence (Q15084 whole entry, looked up): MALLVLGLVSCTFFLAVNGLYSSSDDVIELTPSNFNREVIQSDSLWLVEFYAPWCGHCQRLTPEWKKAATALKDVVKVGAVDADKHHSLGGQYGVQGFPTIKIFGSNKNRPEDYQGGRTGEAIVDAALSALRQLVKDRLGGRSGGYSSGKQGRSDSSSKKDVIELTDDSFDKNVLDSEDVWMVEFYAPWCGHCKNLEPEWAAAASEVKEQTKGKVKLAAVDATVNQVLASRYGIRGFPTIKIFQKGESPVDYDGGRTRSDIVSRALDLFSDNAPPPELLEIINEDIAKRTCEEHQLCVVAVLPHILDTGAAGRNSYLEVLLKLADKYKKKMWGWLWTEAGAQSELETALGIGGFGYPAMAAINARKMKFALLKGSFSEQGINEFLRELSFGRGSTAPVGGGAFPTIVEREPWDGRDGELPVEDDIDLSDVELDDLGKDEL
PDI inh: inhibitors of human PDI, primary screen, biochemical, turbidity, single point, plate reader; Protein disulfide-isomerase (Homo sapiens), P07237; PDI insulin aggregation turbidity, A650, 90 min; inhibition, % at 10 µM; hit rate 0.052% among 350,000;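 active = mean inhibition across replicates of 30% or more, whatever share of single replicates reach that level; inconclusive = mean inhibition below 30% while every single replicate reaches 30%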
Numbers without * were called inactive; ? = inconclusive; · = not tested or not shown.

SMILES | Cneo AK release | CFTR F508del cor | C2C12 statin | DENV2 CPE | ERp5 block | PDI inh
C[C@H]1CN([C@@H](C)CO)C(=O)c2cc(C#CC3(O)CCCC3)cnc2O[C@@H]1CN(C)Cc1cccnc1 | 101.3* | -1.0 | 13.6 | -2.6 | 1.3 | ·
CC(=O)N1CC2(C1)[C@H](c1ccccc1)[C@H](CO)N2Cc1ccccc1F | · | -0.4 | · | -11.1 | -3.7 | ·
C[C@H](CO)N1C[C@H](C)[C@@H](CN(C)Cc2ccc(Cl)c(Cl)c2)OCCCC[C@H](C)Oc2ccc(N(C)C)cc2C1=O | · | -0.4 | · | 30.2* | 5.2 | ·
C[C@H]1CN([C@@H](C)CO)C(=O)c2cc(-c3ccc(C#N)cc3)cnc2O[C@@H]1CN(C)C(=O)Nc1ccc(F)cc1 | 1.9 | 1.1 | -16.2 | -2.9 | 4.9 | ·
Cc1noc(C)c1S(=O)(=O)Nc1ccc2c(c1)CC(=O)N([C@H](C)CO)C[C@@H](C)[C@H](CN(C)Cc1ccc3c(c1)OCO3)O2 | 1.0 | 1.1 | -13.1 | 7.2 | 1.5 | ·
CC1(O)CC(c2ccc(Cl)cc2)=NN1C(=O)c1ccc(Cl)cc1 (stereo not drawn) | 1.2 | -1.0 | -5.2 | -4.4 | 2.0 | 1.0
N#C[C@@H]1[C@@H](c2ccc(C3=CCCC3)cc2)[C@@H](CO)N1C(=O)c1cccc(F)c1 | 1.5 | -0.3 | -2.9 | -3.1 | -9.4 | ·
C[C@H]1CN([C@@H](C)CO)C(=O)c2ccccc2-c2ccccc2CO[C@H]1CN(C)Cc1ccc(C(F)(F)F)cc1 | · | -4.7 | · | 50.2* | 2.3 | ·
COc1ccc(/C=C2\N=C(SC)SC2=O)cc1OC | 5.4 | · | 106.5* | · | · | -1.8
O=C(c1ccccc1)N1CC[C@@H]2[C@H]1c1cc(-c3ccc(F)cc3)ccc1N[C@@H]2CO | 52.2 | -1.6 | 21.3 | 28.7* | · | ·
O=S(=O)(NC1=NCCCCC1)c1ccc2sc(NS(=O)(=O)c3ccc4ccccc4c3)nc2c1 | 4.8 | 4.3 | 42.8 | 20.0 | -0.8 | 0.7
O=C1CC(c2ccncc2)c2cc3c(cc2N1)OCCO3 (stereo not drawn) | -1.6 | · | 125.7* | · | · | 1.4
C[C@@H]1CN([C@@H](C)CO)C(=O)c2cccc(NC(=O)Nc3ccccc3)c2O[C@@H]1CN(C)CC1CCCCC1 | -2.7 | 0.8 | 37.3 | 35.9* | -4.3 | ·
CC(C)NC(=O)N1[C@@H](CO)[C@@H]2c3ccccc3N(C(=O)Nc3ccc(F)cc3)C[C@@H]21 | -2.9 | -2.7 | 5.1 | -0.7 | 4.2 | ·
COc1ccc2c3c(n(C)c2c1)[C@H](CO)N(Cc1ccccc1)CC31CCN(S(=O)(=O)c2ccc(C)cc2)CC1 | · | 1.0 | · | 5.1 | -1.2 | ·
COc1ccc([Si](C)(C)[C@@H]2[C@@H](CC(=O)N3Cc4ccccc4C[C@H]3CO)O[C@]3(C(=O)N(C)c4c(Br)cc(C)cc43)[C@H]2C)cc1 | -3.1 | -0.4 | · | 21.3* | -5.1 | ·
CCCC(=O)Nc1ccc2c(c1)C(=O)N(C)[C@@H]1CC[C@@H](CC(=O)NCCc3ccccc3)O[C@H]1CO2 | · | -2.0 | 3.3 | · | · | ·
CO[C@H]1CN(C)C(=O)c2cc(NC(C)=O)ccc2OC[C@H](C)N(C(=O)c2ccncc2)C[C@H]1C | -0.7 | 8.4* | -0.1 | 10.0 | -0.7 | ·
CCN(C[C@H]1[C@@H](c2ccccc2)[C@H](CO)N1CC1CC1)C(=O)c1ccccn1 | 12.0 | -2.6 | -1.6 | 24.8* | 0.7 | ·
CC(C)CN(CC(C)C)c1nn[nH]n1 | -2.0 | 2.4 | 114.1* | ? | 0.6 | 0.7
CC(C)NC(=O)N(C)C[C@H]1Oc2ccc(NS(=O)(=O)c3ccc(F)cc3)cc2CC(=O)N([C@H](C)CO)C[C@H]1C | 3.5 | 1.3 | -2.8 | 10.5 | -3.0 | ·
O=C(c1ccccc1)c1cccn1CC(=O)N1CCCCCC1 | · | · | 109.7* | · | · | -4.6
COc1ccc(CN(C)C[C@H]2Oc3ccc(NS(=O)(=O)c4c(C)noc4C)cc3C(=O)N([C@H](C)CO)C[C@@H]2C)cc1 | -0.7 | -2.9 | · | 0.6 | -9.4 | ·
O=C(NCC(c1cccs1)N1CCOCC1)c1ccc(OCc2ccccc2)cc1 (stereo not drawn) | -0.3 | 9.1* | 11.8 | 3.2 | -2.1 | 7.2
COc1ccc(OC)c(C(c2nnnn2Cc2ccccc2)N2CCC(C(N)=O)CC2)c1 (stereo not drawn) | -2.4 | · | -1.2 | · | · | -2.8
SMILES | Cneo AK release | CFTR F508del cor | C2C12 statin | DENV2 CPE | ERp5 block | PDI inh
O=C(/C=C/c1cccnc1)c1cccc(O)c1 | -0.2 | 0.7 | 28.0 | 4.8 | 3.9 | 44.4*
COc1cccc(CN2CC3(CN(C(=O)Nc4c(C)noc4C)C3)c3c([nH]c4cc(OC)ccc34)[C@@H]2CO)c1 | · | 1.9 | · | 9.8 | 1.9 | ·
COCC1=C([C@H](O)c2ccccc2)[C@H](CO)n2c(=O)n(-c3ccccc3)c(=O)n2C1 | 7.7 | -1.2 | · | 1.5 | 2.6 | ·
COC(=O)[C@]12CCCCC=C1N(Cc1cccc3ccccc13)C(=O)[C@H](CC(=O)N1CCSCC1)C2 | · | 4.3 | · | 32.1* | -2.1 | ·
OC[C@H]1[C@@H](c2ccc(-c3ccc(F)cc3)cc2)[C@H]2CN(Cc3ccncc3)CCCCN21 | 0.9 | -3.6 | -13.5 | 28.2* | 2.5 | ·
COc1ccc(S(=O)(=O)N(C)C[C@@H]2OCCCC[C@H](C)Oc3ccc(NC(=O)Nc4cccc5ccccc45)cc3C(=O)N([C@H](C)CO)C[C@H]2C)cc1 | 3.3 | -2.6 | · | 2.5 | 0.3 | ·
C[C@H](CO)N1C[C@H](C)[C@H](CN(C)S(=O)(=O)c2cccc(C#N)c2)OCc2ccccc2-c2ccccc2C1=O | -1.5 | -1.0 | -4.5 | 1.9 | -1.6 | ·
COc1cccc(-n2c(SCC(=O)O)nnc2-c2cccnc2)c1 | 0.2 | 0.3 | -1.3 | -2.2 | -5.0 | -1.7
COCC(=O)N(C)C[C@@H]1Oc2cc(C#CC(C)(C)O)ccc2S(=O)(=O)N([C@H](C)CO)C[C@H]1C | -9.9 | -2.4 | -0.4 | 10.6 | -37.1 | ·
C/C=C/c1cnc2c(c1)C(=O)N([C@H](C)CO)C[C@@H](C)[C@@H](CN(C)C(=O)C1CCCCC1)O2 | 95.1* | -2.6 | 24.0 | -5.1 | 2.9 | ·
CCCN1C(=O)C(O)(C/C(C)=N/O)c2ccccc21 (stereo not drawn) | 3.3 | · | 125.0* | · | · | -4.0
COC(=O)C1=C(C)N(Cc2ccccc2)C(=NCCCCO)N[C@H]1c1cccc(C(F)(F)F)c1 | 3.1 | -0.3 | -42.5 | -5.5 | -1.7 | 12.0
Cc1nn(CC(=O)NCCc2ccccc2)c(=O)c2ccccc12 | -1.7 | · | 136.8* | · | · | -2.4
Cc1ccc(C)c(NC(=O)CSc2nnc(C3CCCCC3)o2)c1 | -7.3 | 0.2 | 71.4* | 7.2 | 1.4 | -14.9
O=C(C1CCCC1)N1CC(=O)N2[C@H](C1)[C@@H](c1ccc(C#CC3CCCC3)cc1)[C@@H]2CO | · | -1.9 | · | 9.3 | 4.5 | ·
